Here are results for twelve compounds from PubChem BioAssay.

Active and inactive are the calls of the source.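 The calls were made as follows, unless noted: active = compounds giving at least 50% inhibition in the cell-based MKP-3 phosphatase rescue imaging test; inactive = the rest.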

What is called inhibition is the change of the read-out against control, counted positive when it falls.

Test [1] in a line: inhibitors of TNFa-induced NFkB p65 translocation, primary screen, imaging, HUVEC, MLSMR starter and 10KST1 sets (AID 438;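 active = inhibition above 20% together with a positive visual image hit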;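 also: compound added about 3h40 before a 20 min TNFalpha stimulation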;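 as to inhibition: signal is the nuclear over cytoplasmic p65 intensity ratio per well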). Particulars: HUVEC TNFa-induced p65 nuclear translocation; cell count: measured here: nuclei count (cytotoxicity indicator), at 2.08 µM; inhibition: at 2 µM, stronger effect = higher value, 0% TNFa-plus-vehicle, 100% no-TNFa wells.
Test [2] in a line: endothelial E-selectin expression blockers – imaging, HUVEC, immunofluorescence, MLSMR starter and 10KST1 sets, primary screen (AID 487;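 active = visually confirmed hit in the image check and inhibition above 20%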;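 as to inhibition: signal is fraction of cell area covered by stained E-selectin grains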;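 as to nuclei count: 100% = median nuclei count of all wells on the same plate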). Particulars: HUVEC TNFalpha-induced E-selectin immunofluorescence imaging, at 2 µM; inhibition: stronger effect = higher value; nuclei count: measured here: cell number, toxicity.
A short description of test [3]: Primary imaging screen for DUSP6 inhibitors that restore phospho-Erk in transfected HeLa cells, chemical complementation (AID 609).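 As to inhibition: phospho-Erk level distribution per well compared with pooled transfected vehicle control wells.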 Conditions: HeLa MKP-3 transfected, phospho-Erk imaging KS statistic, at 10 µM, cells stimulated with TPA for 15 min.
Test [4] addresses Dual specificity protein phosphatase 6 (Homo sapiens) (UniProt Q16828). The test is described as above. Particulars: HeLa MKP-3 transfected, phospho-Erk imaging KS statistic; at 10 µM; stronger effect = higher value; cells stimulated with TPA for 15 min.
The target of test [5] is Voltage-gated potassium channel subunit beta-2 (Rattus norvegicus) (UniProt P62483). Nature of the test: inhibitors of rat Kvbeta2 reductase activity – biochemical, NADPH fluorescence, primary screen (AID 622;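 active = fluorescence slope higher than the sample average by over 3 SD, cut at about -0.22 in these data, passing the limit was not always enough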;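 also: slope of raw intensity against log time taken from 70 to 1610 s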). Particulars: recombinant KvBeta, 4-cyanobenzaldehyde reduction, at 10 µM, stronger effect = higher value.
Chain of Voltage-gated potassium channel subunit beta-2 (Rattus norvegicus) (P62483 whole entry, looked up): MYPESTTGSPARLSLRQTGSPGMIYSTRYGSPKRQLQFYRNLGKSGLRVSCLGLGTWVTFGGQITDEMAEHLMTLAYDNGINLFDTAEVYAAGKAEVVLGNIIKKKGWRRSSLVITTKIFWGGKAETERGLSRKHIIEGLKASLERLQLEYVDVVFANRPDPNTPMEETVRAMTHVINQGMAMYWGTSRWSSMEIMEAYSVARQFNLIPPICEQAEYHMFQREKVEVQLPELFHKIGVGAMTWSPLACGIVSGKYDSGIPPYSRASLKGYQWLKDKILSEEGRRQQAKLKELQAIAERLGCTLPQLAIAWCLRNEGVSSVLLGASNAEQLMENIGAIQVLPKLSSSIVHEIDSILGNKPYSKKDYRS
The target is the same in test [6]. Nature of the test: enhancers of rat Kvbeta2 NADPH turnover – biochemical, NADPH fluorescence, primary screen (AID 623;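 active = NADPH fluorescence slope more negative than the mean of all samples by about 3 SD, 99.7% confidence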;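 also: fluorescence intensity change per second fitted from 20 to 320 s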). Conditions: Recombinant KvBeta, NADPH fluorescence decrease slope, 10 min; at 10 µM; stronger effect = lower value.
In test [7] the target is Muscarinic acetylcholine receptor M4 (Homo sapiens) (UniProt P08173). The experiment in a line: M4-linked GIRK flux change, two-sided – cell-based, HEK293 M4/GIRK, thallium flux, BTC-AM, M4 allosteric agonist project, primary screen (AID 625;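 active = fluorescence slope after compound addition differing from the mean of all tested samples at 99.7% confidence, mostly higher but some lower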;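 also: thallium influx through GIRK channels coupled to M4 in HEK293 cells with BTC-AM dye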). Particulars: at 10 µM, actives lie on both sides. The gist of the method:
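assay system = HEK293 cells with M4 receptor and GIRK channels | medium = pH 7.3 thallium assay buffer | doses = 10 µM final, single point | timing = cells overnight at 37 °C, BTC-AM loading 1 h, reads 2 min total | signal = BTC-AM fluorescence, 1 Hz kinetic reads | read-out = post-addition slope, 15–24 s, of baseline-normalized fluorescence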

Test [8] can be described thus: inhibitors of larval lipid processing in zebrafish, primary screen, whole organism, PED6 fluorescence, gall bladder and intestine (AID 686;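 active = a full or partial loss of lipid-probe fluorescence in the fish gall bladder, intestine or both, judged by eye; inactive = no fluorescence loss, or compound toxic to the fish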;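 also: larvae 5 to 7 days old with five fish per well; signal comes from phospholipase A2 cleavage of quenched PED6 carried via bile; overnight exposure to compound and PED6 before scoring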). Conditions: Zebrafish larvae PED6 lipid processing, fluorescence scoring; screened at 20 µM (by protocol). An outline of the steps: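 Also added: quenched phospholipase substrate PED6, 100 nM final, ingested by larvae; System: zebrafish larvae, 5-7 d; Quantity: 5 larvae per well; Compound: 20 µM single dose; Schedule: overnight compound and PED6 incubation; Read-out: visual per-well fluorescence inhibition score; Measured by: By-eye fluorescence microscopy; Medium: E3.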

Test [9] in a line: loss of swimming-algae plug formation – whole organism, Chlamydomonas reinhardtii, WT vs cilia-less mutant, absorbance, 96-well, primary screen (AID 463189;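 active = inhibition at or above 50% relative to wild type and mutant plate controls; inactive = inhibition below 50%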;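 also: 0% = wild type cc124 cells in DMSO and 100% = ciliumless bld1 mutant cells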). Conditions: Chlamydomonas reinhardtii gravitaxis, OD600 absorbance, 2 days; at 10 µM; stronger effect = higher value.
Where [10] appears, read: measured here: cell density z-score.
Setting [11] is: measured here: nuclear c-Myc green intensity z-score.
Setting [12] is: measured here: nuclear pErk red intensity z-score, stronger effect = higher value.

Chain of Dual specificity protein phosphatase 6 (Homo sapiens) (Q16828 whole entry, looked up): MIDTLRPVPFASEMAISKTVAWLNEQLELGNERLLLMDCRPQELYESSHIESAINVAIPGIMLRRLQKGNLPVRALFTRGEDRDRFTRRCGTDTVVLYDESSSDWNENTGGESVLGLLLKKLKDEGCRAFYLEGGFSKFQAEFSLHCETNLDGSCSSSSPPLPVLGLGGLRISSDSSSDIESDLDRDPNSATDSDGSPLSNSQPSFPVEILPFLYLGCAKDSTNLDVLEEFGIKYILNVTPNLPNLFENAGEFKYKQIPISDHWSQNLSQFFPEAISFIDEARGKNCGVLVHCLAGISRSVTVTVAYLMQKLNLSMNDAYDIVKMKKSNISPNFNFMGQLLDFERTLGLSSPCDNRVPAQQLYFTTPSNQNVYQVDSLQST
Chain of Muscarinic acetylcholine receptor M4 (Homo sapiens) (P08173 whole entry, looked up): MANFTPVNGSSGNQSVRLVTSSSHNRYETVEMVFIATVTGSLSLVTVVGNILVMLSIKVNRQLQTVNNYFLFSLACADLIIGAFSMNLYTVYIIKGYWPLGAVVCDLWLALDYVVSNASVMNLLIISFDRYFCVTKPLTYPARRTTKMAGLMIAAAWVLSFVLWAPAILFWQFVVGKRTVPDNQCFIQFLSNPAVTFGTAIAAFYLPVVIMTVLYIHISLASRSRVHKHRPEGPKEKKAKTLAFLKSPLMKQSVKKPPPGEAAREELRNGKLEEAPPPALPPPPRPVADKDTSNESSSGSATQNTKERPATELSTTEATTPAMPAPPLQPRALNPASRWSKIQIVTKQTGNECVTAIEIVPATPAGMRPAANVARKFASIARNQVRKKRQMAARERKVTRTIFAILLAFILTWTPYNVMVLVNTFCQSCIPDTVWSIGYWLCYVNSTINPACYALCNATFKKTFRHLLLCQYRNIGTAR

Turning to `Cc1nn(CC(=O)NCCN2CCOCC2)c(=O)c2ccccc12`, in test [1], the cell count came to 472. Moreover, the inhibition in test [1] was 4.4% (inactive); in [2], -0.8% (inactive); in test [4] it was 5.95% (inactive); in [9], 27.9% (inactive). In addition, in test [2], the nuclei count was 116%. Moreover, the z-score was -1.02 in [3] (setting [10]), -0.0587 in [3] (setting [11]) and 0.79 in test [3] (setting [12]). The fluorescence slope in test [5] is -0.469 (inactive); in [7], 0.00615 (inactive). For the same compound, the NADPH fluorescence slope in [6] was -3.4e-05 (inactive). In test [8], the call was inactive.

Turning to `CCC(=O)NC1(C(F)(F)F)C(=O)Nc2c1c(=O)[nH]c(=O)n2Cc1ccco1` (stereo unspecified), the cell count in test [1] amounted to 652. In addition, the inhibition in test [1] was -2.8% (inactive); in test [2], -96.3% (inactive); in test [4] it was 1.04% (inactive); in [9], 9.21% (inactive). The same compound yielded a nuclei count in test [2] of 167%. Further, the z-score is -1.08 in [3] (setting [10]), 0.161 in test [3] (setting [11]) and 0.694 in test [3] (setting [12]). For the same compound, the values for the fluorescence slope in test [5] and in test [7] were -0.497 (inactive) and 0.00505 (inactive), respectively. The NADPH fluorescence slope in test [6] is -8.6e-05 (inactive). The compound was called inactive in [8].

For `N#Cc1ccc(-c2ccc(OCC(O)Cn3nnc4ccccc43)cc2)cc1` (stereo unspecified), the cell count in test [1] was 528. Moreover, the inhibition in test [1] was -15.6% (inactive); in test [2], -19.3% (inactive); in [4] it was 5.42% (inactive); in test [9], 52.4% (active). Further, in test [2], the nuclei count was found to be 116%. The z-score in test [3] (setting [10]) is -2.55; in test [3] (setting [11]), 0.882; in test [3] (setting [12]), 0.638. The fluorescence slope in [5] is -0.422 (inactive); in test [7] it was 0.00426 (inactive). In addition, the NADPH fluorescence slope in [6] is -6e-06 (inactive). For the same compound, the result in [8] was inactive.

On to `CCOC(=O)CCNc1n[nH]c(=O)[nH]c1=O`, for which the cell count in [1] stood at 611. In addition, the inhibition in test [1] is 29.6% (active); in test [2], -2.5% (inactive); in test [4] it was 15.5% (inactive); in test [9], -1.35% (inactive). Besides, in [2], the nuclei count came out at 107%. In addition, the z-score is 0.833 in test [3] (setting [10]), 0.318 in test [3] (setting [11]) and -1.89 in [3] (setting [12]). Moreover, the figures for the fluorescence slope in test [5] and in [7] were -0.497 (inactive) and 0.00518 (inactive), respectively. In [6], the NADPH fluorescence slope is -1.9e-05 (inactive). In addition, in test [8], the compound was called inactive.

Consider `CCOC(=O)C1=C(N)n2c(s/c(=C\c3ccco3)c2=O)=C(C(=O)OC(C)C)C1c1ccco1` (stereo unspecified), for which the cell count in test [1] was 383. Moreover, the inhibition was -7.4% (inactive) in test [1], -126% (inactive) in [2], -4.59% (inactive) in test [4] and 27.2% (inactive) in test [9]. The nuclei count in test [2] was 166%. Moreover, the z-score is 0.588 in test [3] (setting [10]), -1.67 in test [3] (setting [11]) and 1.18 in test [3] (setting [12]). Further, the fluorescence slope was -0.46 (inactive) in test [5] and 0.00444 (inactive) in [7]. For the same compound, in test [6], the NADPH fluorescence slope is -7.4e-05 (inactive). Besides, in [8], the compound was called inactive.

Turning to `CC1(C(=O)CSc2n[nH]c(-c3ccccc3Cl)n2)CCC(=O)O1` (stereo unspecified), in test [1], the cell count was 640. Besides, the inhibition in [1] is -3.4% (inactive); in test [2] it was -44.5% (inactive); in test [4], -2.47% (inactive); in [9] it was 3.93% (inactive). In test [2], this compound displayed a nuclei count of 144%. In addition, the figures for the z-score in test [3] (setting [10]), in test [3] (setting [11]) and in [3] (setting [12]) were 1.47, -0.819 and -0.432, respectively. The results for the fluorescence slope in test [5] and in test [7] were -0.482 (inactive) and 0.0054 (inactive), respectively. Moreover, the NADPH fluorescence slope in test [6] was -7.8e-05 (inactive). In addition, the outcome in [8] was inactive.

Take `COc1ccc(N2CC(=O)N(c3ccc(OC)c(OC)c3)CC2=O)cc1OC`: in test [1], the cell count was found to be 400. In addition, the inhibition is -5.7% (inactive) in [1], -94.2% (inactive) in test [2], 3.42% (inactive) in [4] and 18.5% (inactive) in [9]. Besides, in test [2], the nuclei count was found to be 142%. In addition, the z-score in [3] (setting [10]) is -0.173; in test [3] (setting [11]) it was -2.28; in test [3] (setting [12]), 1.66. Further, the values for the fluorescence slope in test [5] and in [7] were -0.477 (inactive) and 0.00438 (inactive), respectively. In addition, in [6], the NADPH fluorescence slope was -5.2e-05 (inactive). In [8], the outcome was inactive.

As to `O=C(Nc1ccc(N2CCN(C(=O)c3ccccc3)CC2)c(Cl)c1)c1ccc(Br)o1`, the cell count in test [1] stood at 435. Besides, the inhibition in [1] is -6.8% (inactive); in [2] it was -72.9% (inactive); in test [4] it was -7.28% (inactive); in test [9], 117% (active). In addition, in test [2], the nuclei count was 143%. The z-score in test [3] (setting [10]) was -0.73; in [3] (setting [11]), 0.543; in [3] (setting [12]) it was -0.883. Moreover, the fluorescence slope is -0.431 (inactive) in test [5] and 0.00435 (inactive) in test [7]. Also, the NADPH fluorescence slope in [6] is -2.9e-05 (inactive). Besides, the outcome in test [8] was inactive.

On to `CC(=O)/C(C#N)=C1\NC(=O)C(Cc2ccccc2)S1` (stereo unspecified), for which the cell count in test [1] amounted to 574. The inhibition in test [1] is -16.2% (inactive); in test [2] it was 5.4% (inactive); in test [4], -8.59% (inactive); in [9], 3.86% (inactive). Moreover, the nuclei count in test [2] turned out to be 183%. Besides, the z-score in test [3] (setting [10]) was 0.151; in test [3] (setting [11]), 0.495; in test [3] (setting [12]), 0.071. The results for the fluorescence slope in test [5] and in test [7] were -0.425 (inactive) and 0.00604 (inactive), respectively. The NADPH fluorescence slope in [6] is -6.1e-05 (inactive). The compound was classed as inactive in test [8].

`CCc1nc(N2CCCC2)c(C#N)c2c1CCCC2`: in test [1], the cell count stood at 422. In addition, the inhibition in test [1] was 2.1% (inactive); in test [2], -71.3% (inactive); in test [4] it was -6.59% (inactive); in test [9], -11.4% (inactive). For the same compound, the nuclei count in [2] was 118%. Further, the z-score in test [3] (setting [10]) is -1.3; in test [3] (setting [11]) it was 0.104; in test [3] (setting [12]), 0.215. In addition, the fluorescence slope is -0.506 (inactive) in [5] and 0.00476 (inactive) in [7]. In addition, the NADPH fluorescence slope in [6] is 3e-05 (inactive). Moreover, in [8], the call was inactive.

As to `CCOC(=O)Oc1ccc2c(c1)C(C)=CC(C)(C)N2C(=O)OCC`, the cell count in [1] is 618. For the same compound, the inhibition is 2.2% (inactive) in test [1], -42% (inactive) in test [2], -13.3% (inactive) in [4] and -7.72% (inactive) in test [9]. In test [2], the nuclei count amounted to 115%. Further, the z-score is 1.01 in test [3] (setting [10]), 0.72 in test [3] (setting [11]) and 0.465 in test [3] (setting [12]). For the same compound, the fluorescence slope is -0.433 (inactive) in test [5] and 0.00572 (inactive) in test [7]. The NADPH fluorescence slope in [6] was -4.7e-05 (inactive). Besides, the outcome in test [8] was inactive.

Take `COC(=O)C(NC(=O)c1ccco1)(Nc1ccc(Br)cn1)C(F)(F)F` (stereo unspecified): the cell count in [1] turned out to be 717. In addition, the inhibition is -8.8% (inactive) in [1], 13.2% (inactive) in test [2], -5.81% (inactive) in [4] and 4.54% (inactive) in test [9]. In test [2], this compound displayed a nuclei count of 147%. In addition, the z-score in test [3] (setting [10]) was -0.772; in test [3] (setting [11]) it was -0.373; in test [3] (setting [12]) it was 1.11. The fluorescence slope in test [5] is -0.457 (inactive); in test [7], 0.00446 (inactive). In addition, the NADPH fluorescence slope in test [6] was -6.6e-05 (inactive). Moreover, the call in test [8] was inactive.
